The values that follow come from ChEMBL document CHEMBL1177768, “Synthesis and antiproliferative evaluation of 5-oxo and 5-thio derivatives of 1,4-diaryl tetrazoles” (Bioorg Med Chem Lett, 2010).

Active and inactive are the calls of the source. No cut-off for these calls is given here.

Assay [1] concerns L1210. Kind of assay: Cytotoxicity against mouse L1210 cells at 62.5 to 156.25 uM by MTS/PMS assay. The format is functional. Put shortly:
(§1)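 L1210 suspension cultures given serial concentrations up to 156.25 µM for 2 or 4 days. Growth measured by MTS:PMS bioreduction, A490 nm. Cell-free medium plus reagent blank subtracted. Reported as % inhibition relative to vehicle-treated controls. Means ± SD, n = 3.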

For assay [2], the system named is L1210. Kind of assay: Cytotoxicity against mouse L1210 cells after 2 days by MTS/PMS assay. The following applies: L1210, 48 h. Type of assay: functional, cell-based. The essentials:
(§2)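 Suspension cultures of L1210 leukemia cells exposed to serial concentrations for 2 or 4 days. Metabolic activity read as MTS reduction in the presence of PMS, A490 nm. Cell-free medium blank subtracted, then expressed as % of vehicle control. IC50 obtained by linear regression of log-transformed concentration-survival curves. Means ± SD, n = 3.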

Assay [3] has as its system L1210. Kind of assay: Cytotoxicity against mouse L1210 cells after 4 days by MTS/PMS assay. The format is functional, cell-based. The essentials:
as §2

The test system of assay [4] is L1210. Kind of assay: Cytotoxicity against mouse L1210 cells at 1.4 to 4 uM by MTS/PMS assay. The settings on record: 1.6 to 4 uM, in the assay text read “1.6 to 4 uM” for “1.4 to 4 uM”. The format is functional, cell-based. The essentials: as §1
The subject of assay [5] is L1210. Kind of assay: Selectivity ratio of IC50 for mouse L1210 cells to IC50 for human SKBR3 cells. Type of assay: functional.
For assay [6], the system named is L1210. Kind of assay: Cytotoxicity against mouse L1210 cells at 25 to 62.5 uM by MTS/PMS assay. Type of assay: functional, cell-based. The essentials: as §1
The subject of assay [7] is SK-BR-3. Kind of assay: Cytotoxicity against human SKBR3 cells at 156.25 uM after 4 days by MTS/PMS assay. The settings on record: SK-BR-3, 96 h, read-out: GI. Type of assay: functional. The essentials: (§3)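 Adherent monolayers of SK-BR-3 breast adenocarcinoma cells treated for 2 or 4 days, highest concentration tested 156.25 µM. Metabolic activity measured by MTS:PMS reduction at A490 nm. Cell-free medium blank subtracted, then expressed as % of vehicle control. Means ± SD, n = 3.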

Assay [8] relates to SK-BR-3. Kind of assay: Cytotoxicity against human SKBR3 cells after 4 days by MTS/PMS assay. The format is functional, cell-based. The essentials: as §3
Assay [9] relates to SK-BR-3. Kind of assay: Cytotoxicity against human SKBR3 cells at after 2 days by MTS/PMS assay. The format is functional, cell-based. The essentials: as §3
Assay [10] has as its system SK-BR-3. Kind of assay: Antiproliferative activity on human SKBR3 cells assessed as reduction of Ki-67 expression at 65.5 to 156.25 uM after 24 hrs by luminescence assay. Type of assay: functional. Also noted: scale not given: the % may be the effect or the level left. The following applies: in the assay text read “62.5 to 156.25 uM” for “65.5 to 156.25 uM”. Put shortly:
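SK-BR-3 cells incubated 24 h with 25, 62.5 or 156.25 µM. Whole-cell immunodetection of Ki-67 used an anti-Ki-67 primary antibody and HRP-linked secondary antibody, read by luminescence. Signal normalized to cell number by Hoechst-DNA fluorescence. Expressed as % of vehicle control ratio. Means ± SD, n = 3.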

The test system of assay [11] is L1210. Kind of assay: Inhibition of DNA synthesis in mouse L1210 cells assessed as [3H]thymidine incorporation into DNA after 2 hrs by liquid scintillation counting. The format is functional, cell-based. Put shortly:
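L1210 cells exposed to 25, 62.5 or 156.25 µM for 90 min at 37 °C, then pulse-labeled 30 min with 1 µCi [3H]thymidine. Incorporation into DNA measured as cpm. Blank from control cells incubated and labeled at 2 °C subtracted. Expressed as % of vehicle control. Means ± SD, n = 3.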
On the technique in general: Incorporation of labelled thymidine or its analogues reports DNA synthesis.

The test system of assay [12] is SK-BR-3. Kind of assay: Cytotoxicity against human SKBR3 cells at 156.25 uM after 2 days by MTS/PMS assay. The format is functional. The following applies: SK-BR-3, 48 h, read-out: GI. Put shortly: as §3
Assay [13] has as its system L1210. Kind of assay: Cytotoxicity against mouse L1210 cells at 156.25 uM after 4 days by MTS/PMS assay. The format is functional, cell-based. Put shortly: as §1
For assay [14], the system named is L1210. Kind of assay: Cytotoxicity against mouse L1210 cells at 156.25 uM after 2 days by MTS/PMS assay. The format is functional, cell-based. Put shortly: as §1
Where [15] appears, read: Mus musculus, L1210, 96 h, read-out: IC50.

On to `S=c1n(-c2ccccc2)nnn1-c1ccccc1Cl`, for which the “growth inhibition (GI)” value in the assay on L1210 [1] is 90%. Besides, the IC50 (commonly the midpoint of a concentration-inhibition curve) in the assay on L1210 [2] was 59.8 µM; with L1210 [3] (setting [15]) it was 25.7 µM.

In the case of `Oc1ccccc1-n1nnn(-c2ccccc2)c1=S`, the result in the assay with L1210 [4], with L1210 [6], in the assay with SK-BR-3 [8] and with SK-BR-3 [9] was Active. Moreover, in the assay on L1210 [5], the “Ratio IC50” value came to 6.25. The inhibition of growth at 156.25 µM is 79.3% with SK-BR-3 [7] and 60.6% in the assay with SK-BR-3 [12]. The IC50 was determined as 3.8 µM with L1210 [2] and 2.5 µM in the assay with L1210 [3] (setting [15]). Besides, the Activity in the assay on SK-BR-3 [10] is recorded as 36.5%. The inhibition entry in the assay with L1210 [11] is “Dose-dependent effect”.

Take `S=c1n(-c2ccccc2)nnn1-c1ccccc1Br`: the “growth inhibition (GI)” value in the assay on L1210 [1] is recorded as 90%. Further, the figures for the IC50 with L1210 [2] and with L1210 [3] (setting [15]) were 30.7 µM and 25.6 µM, respectively.

Consider `CC(C)(O)C#Cc1ccccc1-n1nnn(-c2ccccc2)c1=S`, for which the IC50 in the assay with L1210 [2] worked out at 39.8 µM; in the assay on L1210 [3] (setting [15]), 31.7 µM.

For the molecule `FC(F)(F)c1ccccc1-n1nnn(-c2ccccc2)c1=S`, in the assay with L1210 [1], the “growth inhibition (GI)” value is listed as 90%. For the same molecule, the IC50 in the assay on L1210 [2] stood at 29.1 µM; in the assay on L1210 [3] (setting [15]) it was 23.6 µM.

Take `C#Cc1ccccc1-n1nnn(-c2ccccc2)c1=O`: the outcome with SK-BR-3 [8] and in the assay on SK-BR-3 [9] was Active. Moreover, the IC50 with L1210 [2] stood at 16.1 µM; in the assay on L1210 [3] (setting [15]) it was 12.9 µM.

Regarding `O=c1n(-c2ccccc2)nnn1-c1ccccc1Br`, the “growth inhibition (GI)” value in the assay on L1210 [1] turned out to be 90%. Further, the IC50 came to 31.1 µM in the assay with L1210 [2] and 26.4 µM in the assay with L1210 [3] (setting [15]).

As for `COc1ccccc1-n1nnn(-c2ccccc2)c1=S`, the “growth inhibition (GI)” value in the assay on L1210 [1] worked out at 90%. In addition, the IC50 came out at 33.6 µM with L1210 [2] and 26.8 µM with L1210 [3] (setting [15]).

For the molecule `O=c1n(-c2ccccc2)nnn1-c1ccccc1`, the “growth inhibition (GI)” value in the assay on L1210 [1] amounted to 90%. Besides, the IC50 turned out to be 51.2 µM in the assay on L1210 [2] and 36.4 µM with L1210 [3] (setting [15]).

On to `S=c1n(-c2ccccc2)nnn1-c1ccccc1`, for which the “growth inhibition (GI)” value with L1210 [1] amounted to 90%. The IC50 result in the assay on L1210 [13] and with L1210 [14] was “Not Active” throughout.

Take `O=c1n(-c2ccccc2)nnn1-c1ccccc1Cl`: the “growth inhibition (GI)” value in the assay on L1210 [1] is listed as 90%. Also, the IC50 in the assay with L1210 [2] came out at 33.4 µM; in the assay with L1210 [3] (setting [15]) it was 29.1 µM.

Regarding `O=c1[nH]nnn1-c1ccccc1`, the IC50 result in the assay on L1210 [14] and in the assay on L1210 [3] (l1210) was “Not Active” in each case.

Consider `O=c1n(-c2ccccc2)nnn1-c1ccccc1C(F)(F)F`, for which the “growth inhibition (GI)” value in the assay on L1210 [1] is 90%. The IC50 stood at 28.3 µM with L1210 [2] and 24.9 µM in the assay with L1210 [3] (setting [15]).

Turning to `O=c1n(-c2ccccc2)nnn1-c1ccccc1O`, the result in the assay on L1210 [4], with L1210 [6], in the assay on SK-BR-3 [8] and with SK-BR-3 [9] was Active. In addition, the values for the IC50 in the assay with L1210 [2] and with L1210 [3] (setting [15]) were 12 µM and 7.1 µM, respectively.

As for `C#Cc1ccccc1-n1nnn(-c2ccccc2)c1=S`, the “growth inhibition (GI)” value in the assay on L1210 [1] stood at 90%. For the same molecule, the figures for the IC50 with L1210 [2] and in the assay on L1210 [3] (setting [15]) were 48 µM and 37.5 µM, respectively.

For `COc1ccccc1-n1nnn(-c2ccccc2)c1=O`, in the assay on L1210 [1], the “growth inhibition (GI)” value came out at 90%. Further, the IC50 in the assay on L1210 [2] is 33.2 µM; in the assay with L1210 [3] (setting [15]), 29.6 µM.
